Results from ChEMBL document CHEMBL4425132, “Antibacterial and Solubility Optimization of Thiomuracin A” (J Med Chem, 2016).
Converted amounts (≈) assume the structure as drawn.

Legend:
Enterococcus faecalis [1] = assay: Antimicrobial activity against Enterococcus faecalis ATCC 29212 by broth microdilution method; type: functional
In short: (§1)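 MICs determined by CLSI broth microdilution. Broth microdilution was used for every species tested, including the anaerobe C. difficile.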

Enterococcus faecium = assay: Antimicrobial activity against Enterococcus faecium 7130724 by broth microdilution method; type: functional; in short: as §1
Staphylococcus aureus [2] = assay: Antimicrobial activity against methicillin-resistant Staphylococcus aureus by broth microdilution method; type: functional
In short: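 Broth microdilution MIC following CLSI methods, with broth microdilution used for all species.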

Streptococcus pyogenes = assay: Antimicrobial activity against Streptococcus pyogenes ATCC BAA-595 by broth microdilution method; type: functional; in short: as §1
Clostridioides difficile [3] = assay: Antimicrobial activity against Clostridium difficile ATCC 43255 by broth microdilution method; type: functional; in short: as §1
[4] = Aqueous solubility of the compound at 20 mg/ml after 24 hrs RP-HPLC based shake flask method; type: physicochemical; conditions: aqueous medium
In short: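 Compound samples examined for dissolution. Clear solutions were reported as >starting concentration, with pH recorded. Samples with visible particles were filtered through 0.22 µ PVDF membranes, pH recorded, and dissolved drug quantified by RP-HPLC.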

Clostridioides difficile [5] = assay: Antimicrobial activity against Clostridium difficile ATCC 43255 infected in golden Syrian hamster assessed as animal survival at 5 mg/kg, po for 5 days dosed starting 24 hrs after infection measured for 16 days; type: functional; conditions: ATCC 43255, po
In short: (§2)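 Hamsters given a single subcutaneous clindamycin injection (10 mg/kg) on day -1. About 24 h later they were infected by oral gavage with ~7.5 x10^6 CFU/hamster. Inoculum was prepared from overnight plates resuspended in reinforced clostridial medium + 1% oxyrase. Oral dosing once daily for up to 5 days, 8 animals per dose. Animals observed twice daily for mortality, diarrhea and morbidity. Vehicle-only control group.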

Staphylococcus aureus [6] = assay: Antimicrobial activity against Staphylococcus aureus ATCC 49951 infected in CD1 mouse systemic infection model dosed intravenously 1 and 5 hrs after inoculation; type: functional; conditions: for ED50: ATCC 49951, iv
Enterococcus faecalis [7] = assay: Antimicrobial activity against Enterococcus faecalis NB04025 infected in CD1 mouse systemic infection model dosed intravenously once immediately following bacterial inoculation; type: functional; conditions: for ED50: NB04025, iv
Clostridioides difficile [8] = assay: Antimicrobial activity against Clostridium difficile ATCC 43255 infected in golden Syrian hamster assessed as animal survival at 20 mg/kg, po for 5 days dosed starting 24 hrs after infection measured for 16 days; type: functional; conditions: ATCC 43255, po; in short: as §2
Clostridioides difficile [9] = assay: Antimicrobial activity against Clostridium difficile ATCC 43255 infected in golden Syrian hamster assessed as animal survival at 10 mg/kg, po for 5 days dosed starting 24 hrs after infection measured for 16 days; type: functional; conditions: ATCC 43255, po; in short: as §2
Staphylococcus aureus [10] = assay: Antimicrobial activity against Staphylococcus aureus ATCC 49951; type: functional
In short: (§3)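 MIC by CLSI broth microdilution against the strains used in the mouse infection model.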

Enterococcus faecalis [11] = assay: Antimicrobial activity against Enterococcus faecalis NB04025; type: functional; in short: as §3
Clostridioides difficile [12] = assay: Antimicrobial activity against Clostridium difficile ATCC 43255 infected in golden Syrian hamster assessed as animal survival at 25 mg/kg, po for 5 days dosed starting 24 hrs after infection measured for 16 days; type: functional; conditions: ATCC 43255, po; in short: as §2
[13] = AUC in Sprague-Dawley rat at 1 mg/kg, iv by LC-MS/MS method; type: ADME, organism-based; conditions: in vivo
In short: (§4)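 Rats fasted overnight before dosing and for 8 hr after. Blood collected into K2-EDTA tubes and centrifuged to plasma. Plasma protein-precipitated with acetonitrile containing glyburide internal standard. Analysis by LC-MS/MS on reversed-phase C18 columns with a 5% to 95% acetonitrile gradient over ~3.5 min (0.1% formic acid in both phases).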

[14] = Clearance in Sprague-Dawley rat at 1 mg/kg, iv by LC-MS/MS method; type: ADME, organism-based; conditions: in vivo; in short: as §4
[15] = Volume of distribution at steady state in Sprague-Dawley rat at 1 mg/kg, iv by LC-MS/MS method; type: ADME, organism-based; conditions: in vivo, read-out: Vdss; in short: as §4
[16] = Half life in Sprague-Dawley rat at 1 mg/kg, iv by LC-MS/MS method; type: ADME, organism-based; conditions: in vivo; in short: as §4

| Structure (SMILES) | MIC (Enterococcus faecalis [1]) | MIC (Enterococcus faecium) | MIC (Staphylococcus aureus [2]) | MIC (Streptococcus pyogenes) | MIC (Clostridioides difficile [3]) | solubility thermodynamic at 24 h [4] | ED50 (Staphylococcus aureus [6]) | ED50 (Enterococcus faecalis [7]) | survival at 25 mg/kg (Clostridioides difficile [12]) | other results |
| --- | --- | --- | --- | --- | --- | --- | --- | --- | --- | --- |
| Cc1sc2nc1C(=O)N[C@@H]([C@H](O)c1ccccc1)c1nc(cs1)C(=O)N[C@@H](Cc1ccc(O)cc1)C(=O)NCC(=O)N1C[C@H](O)[C@H](C)[C@H]1c1nc(cs1)-c1nc(cs1)-c1nc(-c3nc(C(=O)N(CCCCC(=O)O)[C@H]4CC[C@H](C(=O)O)CC4)cs3)ccc1-c1nc(cs1)C(=O)N[C@H]2CC(N)=O | 1 µg/mL (≈ 0.674 µM) | 1 µg/mL (≈ 0.674 µM) | 2 µg/mL (≈ 1.35 µM) | 0.5 µg/mL (≈ 0.337 µM) | 0.125 µg/mL (≈ 0.0842 µM) | 3400 µg/mL (≈ 2290 µM) | – | – | – | – |
| COCc1sc2nc1C(=O)NCC(=O)N[C@@H]([C@@H](O)c1ccccc1)c1nc(cs1)-c1nc(cs1)-c1nc(-c3nc(N(CCCCC(=O)O)C(=O)O[C@H]4CC[C@H](C(=O)O)CC4)cs3)ccc1-c1nc(cs1)C(=O)N[C@@H](CC(N)=O)C1=NC(C)=C(S1)C(=O)N[C@H]2C(C)C | – | – | – | – | – | – | – | – | – | survival at 5 mg/kg (Clostridioides difficile [5]): 71 to 75% |
| CN[C@H](CC(C)C)C(=O)N[C@H]1C(=O)N[C@@H](CC(N)=O)C(=O)N[C@H]2C(=O)N[C@H]3C(=O)N[C@H](C(=O)N[C@H](C(=O)O)c4cc(O)cc(O)c4-c4cc3ccc4O)[C@H](O)c3ccc(c(Cl)c3)Oc3cc2cc(c3O[C@@H]2O[C@H](CO)[C@@H](O)[C@H](O)[C@H]2O[C@H]2C[C@](C)(N)[C@H](O)[C@H](C)O2)Oc2ccc(cc2Cl)[C@H]1O [VANCOMYCIN] | – | – | – | – | – | – | 1.1 mg/kg | 7.74 mg/kg | – | survival at 20 mg/kg (Clostridioides difficile [8]): 38% |
| Cc1sc2nc1C(=O)N[C@@H]([C@H](O)c1ccccc1)c1nc(cs1)C(=O)N[C@@H](Cc1ccc(O)cc1)C(=O)NCC(=O)N1C[C@H](O)[C@H](C)[C@H]1c1nc(cs1)-c1nc(cs1)-c1nc(-c3nc(N(CCCCC(=O)O)C(=O)O[C@H]4CC[C@H](C(=O)O)CC4)cs3)ccc1-c1nc(cs1)C(=O)N[C@H]2CC(N)=O | 0.25 µg/mL (≈ 0.167 µM) | 0.125 µg/mL (≈ 0.0833 µM) | 0.25 µg/mL (≈ 0.167 µM) | 0.125 µg/mL (≈ 0.0833 µM) | 0.06 µg/mL (≈ 0.04 µM) | 9700 µg/mL (≈ 6470 µM) | – | – | – | survival at 5 mg/kg (Clostridioides difficile [5]): 25%; survival at 10 mg/kg (Clostridioides difficile [9]): 63% |
| Cc1sc2nc1C(=O)N[C@@H]([C@H](O)c1ccccc1)c1nc(cs1)C(=O)N[C@@H](Cc1ccc(O)cc1)C(=O)NCC(=O)N1C[C@H](O)[C@H](C)[C@H]1c1nc(cs1)-c1nc(cs1)-c1nc(-c3nc(C(N)=O)cs3)ccc1-c1nc(cs1)C(=O)N[C@H]2CC(N)=O | 0.25 µg/mL (≈ 0.199 µM) | 0.5 µg/mL (≈ 0.398 µM) | 0.25 µg/mL (≈ 0.199 µM) | 1 µg/mL (≈ 0.795 µM) | < 0.008 µg/mL | – | 8 mg/kg | 1.5 mg/kg | 0% | MIC (Staphylococcus aureus [10]): 1 µg/mL (≈ 0.795 µM); MIC (Enterococcus faecalis [11]): 0.125 µg/mL (≈ 0.0994 µM) |
| Cc1sc2nc1C(=O)N[C@@H]([C@H](O)c1ccccc1)c1nc(cs1)C(=O)N[C@@H](Cc1ccc(O)cc1)C(=O)NCC(=O)N1C[C@H](O)[C@H](C)[C@H]1c1nc(cs1)-c1nc(cs1)-c1nc(-c3nc(C(=O)N[C@H]4CC[C@H](C(=O)O)CC4)cs3)ccc1-c1nc(cs1)C(=O)N[C@H]2CC(N)=O | 0.125 µg/mL (≈ 0.0903 µM) | 0.125 µg/mL (≈ 0.0903 µM) | 0.25 µg/mL (≈ 0.181 µM) | 0.25 µg/mL (≈ 0.181 µM) | 0.03 µg/mL (≈ 0.0217 µM) | 750 µg/mL (≈ 542 µM) | 3.42 mg/kg | 0.71 mg/kg | – | AUC [13]: 13.2 µM·h; clearance [14]: 0.98 mL/min/kg; Vd [15]: 0.032 L/kg; half-life [16]: 108 min; Activity (Staphylococcus aureus [6]): Dose-dependent effect; Activity (Enterococcus faecalis [7]): Dose-dependent effect; survival at 10 mg/kg (Clostridioides difficile [9]): 0% |
| Cc1sc2nc1C(=O)N[C@@H]([C@H](O)c1ccccc1)c1nc(cs1)C(=O)N[C@@H](Cc1ccc(O)cc1)C(=O)NCC(=O)N1C[C@H](O)[C@H](C)[C@H]1c1nc(cs1)-c1nc(cs1)-c1nc(-c3nc(C(=O)O)cs3)ccc1-c1nc(cs1)C(=O)N[C@H]2CC(N)=O | 0.5 µg/mL (≈ 0.397 µM) | 0.5 µg/mL (≈ 0.397 µM) | 2 µg/mL (≈ 1.59 µM) | 0.5 µg/mL (≈ 0.397 µM) | 0.125 µg/mL (≈ 0.0993 µM) | 1 µg/mL (≈ 0.795 µM) | – | – | 75% | – |
| Cc1sc2nc1C(=O)N[C@@H]([C@H](O)c1ccccc1)c1nc(cs1)C(=O)N[C@@H](Cc1ccc(O)cc1)C(=O)NCC(=O)N1C[C@H](O)[C@H](C)[C@H]1c1nc(cs1)-c1nc(cs1)-c1nc(-c3nc(NC(=O)O[C@H]4CC[C@H](C(=O)O)CC4)cs3)ccc1-c1nc(cs1)C(=O)N[C@H]2CC(N)=O | 0.125 µg/mL (≈ 0.0893 µM) | 0.125 µg/mL (≈ 0.0893 µM) | 0.25 µg/mL (≈ 0.179 µM) | 0.125 µg/mL (≈ 0.0893 µM) | 0.03 µg/mL (≈ 0.0214 µM) | 6 µg/mL (≈ 4.29 µM) | – | – | – | – |
| Cc1sc2nc1C(=O)N[C@@H]([C@H](O)c1ccccc1)c1nc(cs1)C(=O)N[C@@H](Cc1ccc(O)cc1)C(=O)NCC(=O)N1C[C@H](O)[C@H](C)[C@H]1c1nc(cs1)-c1nc(cs1)-c1nc(-c3nc(C(=O)NCCCCC(=O)O)cs3)ccc1-c1nc(cs1)C(=O)N[C@H]2CC(N)=O | 0.125 µg/mL (≈ 0.0921 µM) | 0.125 µg/mL (≈ 0.0921 µM) | 0.5 µg/mL (≈ 0.368 µM) | 0.125 µg/mL (≈ 0.0921 µM) | 0.06 µg/mL (≈ 0.0442 µM) | 730 µg/mL (≈ 538 µM) | – | – | 13% | – |
| CCCCCCCCCC(=O)N[C@@H](Cc1c[nH]c2ccccc12)C(=O)N[C@H](CC(N)=O)C(=O)N[C@@H](CC(=O)O)C(=O)N[C@@H]1C(=O)NCC(=O)N[C@@H](CCCN)C(=O)N[C@@H](CC(=O)O)C(=O)N[C@H](C)C(=O)N[C@@H](CC(=O)O)C(=O)NCC(=O)N[C@H](CO)C(=O)N[C@@H]([C@H](C)CC(=O)O)C(=O)N[C@@H](CC(=O)c2ccccc2N)C(=O)O[C@@H]1C | – | – | – | – | – | – | 0.21 mg/kg | 2.6 mg/kg | – | – |
